Assay results: ChEMBL document CHEMBL1142739, “Development of spin-labeled probes for adenosine receptors” (J Med Chem, 2005)

What was measured:
Adenosine receptor A2a [1] = molecular target: T1, Adenosine receptor A2a (Rattus norvegicus, UniProt P30543); assay: Inhibition of [3H]MSX-2 binding to adenosine A2a receptor
Adenosine receptor A3 = molecular target: T2, Adenosine receptor A3 (Homo sapiens, UniProt P0DMS8); assay: Inhibition of [3H]PSB-11 binding to adenosine A3 receptor
T2 sequence (P0DMS8 whole entry): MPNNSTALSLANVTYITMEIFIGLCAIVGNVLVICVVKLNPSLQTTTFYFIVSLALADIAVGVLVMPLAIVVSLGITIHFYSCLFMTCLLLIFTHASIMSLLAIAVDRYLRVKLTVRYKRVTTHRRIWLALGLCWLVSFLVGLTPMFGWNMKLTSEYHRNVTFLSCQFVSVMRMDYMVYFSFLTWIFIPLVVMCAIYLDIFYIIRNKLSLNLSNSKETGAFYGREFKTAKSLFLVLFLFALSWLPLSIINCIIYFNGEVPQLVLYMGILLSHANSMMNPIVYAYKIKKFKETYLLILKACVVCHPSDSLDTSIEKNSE

Adenosine receptor A2b [2] = molecular target: T3, Adenosine receptor A2b (Homo sapiens, UniProt P29275); assay: Inhibition of [3H]ZM-241380 binding to adenosine A2b receptor
T3 sequence (P29275 whole entry): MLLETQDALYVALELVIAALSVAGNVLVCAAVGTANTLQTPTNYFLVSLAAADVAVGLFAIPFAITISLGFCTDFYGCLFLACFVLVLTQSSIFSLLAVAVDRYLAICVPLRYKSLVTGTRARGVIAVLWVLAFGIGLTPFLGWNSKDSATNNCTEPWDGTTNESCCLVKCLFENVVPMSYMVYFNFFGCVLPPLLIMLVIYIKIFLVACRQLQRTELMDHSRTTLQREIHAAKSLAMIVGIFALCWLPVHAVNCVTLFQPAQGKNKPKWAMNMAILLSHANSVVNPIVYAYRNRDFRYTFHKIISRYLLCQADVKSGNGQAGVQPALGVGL

Adenosine receptor A1 [3] = molecular target: T4, Adenosine receptor A1 (Rattus norvegicus, UniProt P25099); assay: Inhibition of [3H]CCPA binding to adenosine A1 receptor
T4 sequence (P25099 whole entry): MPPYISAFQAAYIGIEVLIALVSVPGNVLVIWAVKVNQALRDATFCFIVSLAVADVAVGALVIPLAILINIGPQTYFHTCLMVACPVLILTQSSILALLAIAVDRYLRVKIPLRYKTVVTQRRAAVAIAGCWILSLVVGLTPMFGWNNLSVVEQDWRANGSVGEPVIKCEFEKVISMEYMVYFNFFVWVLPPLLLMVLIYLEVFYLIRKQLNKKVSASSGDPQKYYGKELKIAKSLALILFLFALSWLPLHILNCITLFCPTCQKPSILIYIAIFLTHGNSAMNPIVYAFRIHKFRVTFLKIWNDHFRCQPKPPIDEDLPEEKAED
Procedure, shortened: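 Radioligand competition assay; rat brain cortical membranes as the receptor source.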

Adenosine receptor A2a [4] = molecular target: T1, Adenosine receptor A2a; assay: Inhibition of [3H]NECA binding to adenosine A2a receptor
Procedure, shortened: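 Competition binding on rat brain striatal membranes as the A2A source. Where no Ki was reached, percent inhibition of radioligand binding was reported at 1 or 10 µM test compound.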

Adenosine receptor A1 [5] = molecular target: T4, Adenosine receptor A1; assay: Inhibition of [3H]R-PIA binding to adenosine A1 receptor
Procedure, shortened: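 Competition binding on rat brain cortical membranes as the A1 source. Where no Ki was reached, percent inhibition of radioligand binding was reported at 1 or 10 µM test compound.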

Adenosine receptor A2b [6] = molecular target: T3, Adenosine receptor A2b; assay: Inhibition of [3H]PSB-298 binding to adenosine A2b receptor
[7] = molecular target: T5, Adenosine receptor A3 (Homo sapiens) (UniProt P0DMS8); assay: Percent inhibition of [3H]PSB-11 binding to adenosine A3 receptor at 10 uM
T5 sequence (whole entry): T2 sequence (P0DMS8 whole entry)
Procedure, shortened: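 Radioligand competition assay; membranes from HEK cells stably expressing the human receptor. Percent inhibition of radioligand binding is reported at the stated test concentration.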

[8] = molecular target: T6, Adenosine receptor A2b (Homo sapiens) (UniProt P29275); assay: Percent inhibition of [3H]PSB-298 binding to adenosine A2b receptor at 10 uM
T6 sequence (whole entry): T3 sequence (P29275 whole entry)
Procedure, shortened: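 Radioligand competition assay; membranes from CHO cells stably expressing the human receptor. Percent inhibition of radioligand binding is reported at the stated test concentration.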

T1 sequence (P30543 whole entry): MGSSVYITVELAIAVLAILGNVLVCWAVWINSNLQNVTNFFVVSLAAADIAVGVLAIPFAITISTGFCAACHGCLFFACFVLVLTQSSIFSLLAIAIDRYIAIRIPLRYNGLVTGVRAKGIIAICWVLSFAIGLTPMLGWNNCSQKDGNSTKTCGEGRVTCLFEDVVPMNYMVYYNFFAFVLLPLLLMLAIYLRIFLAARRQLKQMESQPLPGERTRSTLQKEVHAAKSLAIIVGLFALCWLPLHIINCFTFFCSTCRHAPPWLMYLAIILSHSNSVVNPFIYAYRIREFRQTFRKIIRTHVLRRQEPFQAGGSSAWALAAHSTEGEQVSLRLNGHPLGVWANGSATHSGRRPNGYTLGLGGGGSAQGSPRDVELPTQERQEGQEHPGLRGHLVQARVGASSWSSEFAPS

| Ki (Adenosine receptor A2b [2]) | Ki (Adenosine receptor A2a [4]) | Ki (Adenosine receptor A1 [5]) | SMILES | Ki (Adenosine receptor A2a [1]) | Ki (Adenosine receptor A3) | Ki (Adenosine receptor A1 [3]) | Ki (Adenosine receptor A2b [6]) | inhibition [7] | inhibition [8] |
| --- | --- | --- | --- | --- | --- | --- | --- | --- | --- |
| 5.3 nM | – | – | CCCCn1c(=O)[nH]c2[nH]c(-c3ccc(OCC(=O)Nc4ccc(CC(=O)O)cc4)cc3)nc2c1=O | 479 nM | 676 nM | 41 nM | – | – | – |
| – | 511 nM | 8.7 nM | CCCn1c(=O)c2[nH]c(C3CCCC3)nc2n(Cc2ccccc2)c1=O | – | 54.6 nM | – | – | – | – |
| – | – | – | CCCn1c(=O)c2nc(C3=CC(C)(C)N([O])C3(C)C)[nH]c2n(CCC)c1=O | 3800 nM | ~10000 nM | 8.23 nM | 3100 nM | 47% | – |
| – | – | – | CCCn1c(=O)c2nc(C3CC(C)(C)N([O])C(C)(C)C3)[nH]c2n(CCC)c1=O | 6750 nM | ~10000 nM | 160 nM | > 10000 nM | – | – |
| – | – | – | CCCn1c(=O)c2nc(C3CCCC3)[nH]c2n(CC2=CC(C)(C)N([O])C2(C)C)c1=O | 8780 nM | 1700 nM | 5.47 nM | > 1000 nM | – | 23% |
